From ChEMBL document CHEMBL1275524, “Activities of antifungal agents against yeasts and filamentous fungi: assessment according to the methodology of the European Committee on Antimicrobial Susceptibility Testing” (2008)

Key:
Candida albicans = test: Antifungal activity against Candida albicans; format: functional
Method in brief: (§1)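 Broth microdilution in flat-bottom plates in RPMI 1640 with 2% glucose; inoculum 0.5 × 105 to 2.5 × 10^5 CFU/ml. MICs were read spectrophotometrically at 24 h. AMB endpoint: ≥90% growth reduction vs drug-free control well. Azole and CPF endpoint: 50% reduction in optical density. MFC was taken as the lowest concentration giving 99% killing.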

Nakaseomyces glabratus = test: Antifungal activity against Candida glabrata; format: functional; method in brief: as §1
Candida parapsilosis = test: Antifungal activity against Candida parapsilosis; format: functional; details: Lodderomyces parapsilosis; method in brief: as §1
Pichia kudriavzevii = test: Antifungal activity against Candida krusei; format: functional
Method in brief: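 EUCAST broth microdilution for yeasts in flat-bottom plates, RPMI 1640 with 2% glucose, inoculum 0.5 × 105 to 2.5 × 10^5 CFU/ml. […] MFC is the lowest concentration giving 99% killing.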

Clavispora lusitaniae = test: Antifungal activity against Candida lusitaniae; format: functional; method in brief: as §1
Candida tropicalis = test: Antifungal activity against Candida tropicalis; format: functional; method in brief: as §1
[1] = test system: Meyerozyma guilliermondii; test: Antifungal activity against Candida guilliermondii; format: functional; method in brief: as §1
Saccharomyces cerevisiae = test: Antifungal activity against Saccharomyces cerevisiae; format: functional
Method in brief: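 Broth microdilution following EUCAST for fermentative yeasts, in flat-bottom plates with RPMI 1640 plus 2% glucose. Inoculum was 0.5 × 10^5 to 2.5 × 10^5 CFU/ml. End points were read spectrophotometrically at 24 h: ≥90% growth reduction versus a drug-free control for amphotericin B, and 50% OD reduction for azoles and caspofungin. MFC was the lowest concentration giving 99% killing.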

[2] = Antifungal activity against Cryptococcus neoformans var. neoformans; format: functional; details: Cryptococcus deneoformans
Method in brief: (§2)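 EUCAST yeast microdilution, modified for nonfermentative yeasts: plates were sealed and agitated at 350 rpm and 30°C for 48 h.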

Cryptococcus gattii = test: Antifungal activity against Cryptococcus neoformans var. gattii; format: functional, Cryptococcus bacillisporus; method in brief: as §2
Trichosporon inkin = test: Antifungal activity against Trichosporon inkin; format: functional
Method in brief: (§3)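 Nonfermentative yeasts were tested by the EUCAST microdilution recommendations with one change: plates were sealed and agitated at 350 rpm and 30°C for 48 h.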

Trichosporon asahii = test: Antifungal activity against Trichosporon asahii; format: functional; method in brief: as §3
Geotrichum candidum = test: Antifungal activity against Geotrichum candidum; format: functional
Aspergillus fumigatus = test: Antifungal activity against Aspergillus fumigatus; format: functional
Aspergillus terreus = test: Antifungal activity against Aspergillus terreus; format: functional
Aspergillus flavus = test: Antifungal activity against Aspergillus flavus; format: functional
Aspergillus niger = test: Antifungal activity against Aspergillus niger; format: functional
Rhizomucor = test: Antifungal activity against Rhizomucor species; format: functional
Lichtheimia corymbifera = test: Antifungal activity against Absidia corymbifera; format: functional
Absidia = test: Antifungal activity against Absidia species; format: functional
[3] = Antifungal activity against Rhizopus microsporus var. oligosporus; format: functional
Method in brief: (§4)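 Broth microdilution following the EUCAST reference procedure for spore-forming moulds, in flat-bottom plates with RPMI 1640 plus 2% glucose. Inoculum was 2 × 10^5 to 5 × 10^5 CFU/ml. MICs were read visually at 24 and 48 h as 100% growth reduction versus a drug-free control for polyenes and azoles. MEC was used for caspofungin. Tests were run in duplicate and repeated twice.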

Rhizopus arrhizus = test: Antifungal activity against Rhizopus oryzae; format: functional; method in brief: as §4
Rhizopus = test: Antifungal activity against Rhizopus species; format: functional; method in brief: as §4
Mucor hiemalis = test: Antifungal activity against Mucor hiemalis; format: functional
Mucor = test: Antifungal activity against Mucor species; format: functional
Cunninghamella = test: Antifungal activity against Cunninghamella species; format: functional
Lomentospora prolificans = test: Antifungal activity against Scedosporium prolificans; format: functional; method in brief: as §4
Scedosporium apiospermum = test: Antifungal activity against Scedosporium apiospermum; format: functional; method in brief: as §4
Talaromyces marneffei = test: Antifungal activity against Penicillium marneffei; format: functional
Penicillium sp. = test: Antifungal activity against Penicillium species; format: functional
Fusarium solani = test: Antifungal activity against Fusarium solani; format: functional
Fusarium oxysporum = test: Antifungal activity against Fusarium oxysporum; format: functional
Sporothrix schenckii = test: Antifungal activity against Sporothrix schenckii; format: functional; method in brief: as §4
Curvularia lunata = test: Antifungal activity against Curvularia lunata; format: functional
Curvularia australiensis = test: Antifungal activity against Bipolaris australiensis; format: functional
Method in brief: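 Dematiaceous fungi were tested by the EUCAST spore-forming mold reference procedure: flat-bottom microdilution plates, RPMI 1640 plus 2% glucose, inoculum 2 × 105 to 5 × 10^5 CFU/ml. Endpoints were read visually at 24 and 48 h. Polyenes and azoles: 100% growth reduction vs drug-free control. CPF: minimum effective concentration. Run in duplicate and repeated twice.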

Measured: MFC

CC[C@@H]([C@H](C)O)n1ncn(-c2ccc(N3CCN(c4ccc(OC[C@@H]5CO[C@@](Cn6cncn6)(c6ccc(F)cc6F)C5)cc4)CC3)cc2)c1=O [POSACONAZOLE]
1 µg/mL: Aspergillus niger | Scedosporium apiospermum
0.06 µg/mL: Candida parapsilosis | Clavispora lusitaniae
> 0.12 µg/mL: Candida tropicalis
0.12 µg/mL: Candida albicans
0.25 µg/mL: [1] | Talaromyces marneffei | Fusarium oxysporum
> 8 µg/mL: Trichosporon asahii | Geotrichum candidum | [3] | Lomentospora prolificans | Fusarium solani
> 4 µg/mL: Nakaseomyces glabratus | Saccharomyces cerevisiae
0.125 µg/mL: [2] | Cryptococcus gattii | Curvularia australiensis
2 µg/mL: Lichtheimia corymbifera | Rhizopus arrhizus | Mucor hiemalis | Mucor | Cunninghamella
> 2 µg/mL: Rhizomucor | Rhizopus
0.5 µg/mL: all other assays above
